# Screens: PubChem, several laboratories
# Mdm2-MdmX inh: human Mdm2/MdmX binding inhibition; inhibition, % at 8 µM; SaOS-2 split-luciferase Mdm2/MdmX complementation, luminescence; O15151+Q00987; 330,000 compounds, 3% hits;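 active means inhibition of at least 50% at 8 µM in the primary screen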
# Target sequence (O15151 whole entry, looked up): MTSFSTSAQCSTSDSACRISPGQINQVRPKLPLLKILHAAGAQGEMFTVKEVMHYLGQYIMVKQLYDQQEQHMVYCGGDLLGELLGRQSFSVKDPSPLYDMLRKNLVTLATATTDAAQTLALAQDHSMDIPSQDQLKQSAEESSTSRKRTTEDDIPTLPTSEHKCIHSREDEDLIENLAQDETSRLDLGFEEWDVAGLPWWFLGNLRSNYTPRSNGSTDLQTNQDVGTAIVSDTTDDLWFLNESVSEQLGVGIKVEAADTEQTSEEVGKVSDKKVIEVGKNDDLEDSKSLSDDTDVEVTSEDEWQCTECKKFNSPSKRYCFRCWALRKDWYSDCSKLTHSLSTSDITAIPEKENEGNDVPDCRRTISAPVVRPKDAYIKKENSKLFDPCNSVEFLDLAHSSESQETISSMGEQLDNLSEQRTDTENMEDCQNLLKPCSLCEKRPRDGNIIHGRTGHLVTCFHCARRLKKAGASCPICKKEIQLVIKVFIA
# Target sequence (Q00987 whole entry, looked up): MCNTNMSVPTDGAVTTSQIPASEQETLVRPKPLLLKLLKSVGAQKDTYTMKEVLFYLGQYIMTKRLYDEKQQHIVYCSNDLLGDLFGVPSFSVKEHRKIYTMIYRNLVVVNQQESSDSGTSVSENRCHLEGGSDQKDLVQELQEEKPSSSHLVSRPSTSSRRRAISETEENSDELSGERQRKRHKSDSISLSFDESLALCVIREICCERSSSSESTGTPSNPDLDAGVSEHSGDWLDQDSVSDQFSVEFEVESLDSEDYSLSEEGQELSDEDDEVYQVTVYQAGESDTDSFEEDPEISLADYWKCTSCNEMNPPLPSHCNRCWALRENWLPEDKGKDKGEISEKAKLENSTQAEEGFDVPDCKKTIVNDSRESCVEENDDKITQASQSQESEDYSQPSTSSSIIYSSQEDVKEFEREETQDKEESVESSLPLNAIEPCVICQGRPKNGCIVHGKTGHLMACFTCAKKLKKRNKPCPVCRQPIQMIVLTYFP
# CSC inhib: blocks cancer stem cells. cancer stem cell-like cells viability, luminescence. inhibition, % at 7.5 µM. 300,000 compounds, 1.1% hits; in the data active means inhibition above about 75%; inconclusive means no clear call, values can overlap the other calls; tested in HMLE shEcad cells
# Beta apoptosis: blocks beta cell apoptosis; 300,000 compounds, 0.8% hits; INS-1E cytokine-induced death, ATP luminescence, 48 h; percent of positive-control rescue, neutral wells zero; protection from apoptosis, % (test concentration not listed); AID 435005;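 active means Every replicate reaches about 75%, or at least half do and their mean reaches it too, limit read from the data; inconclusive means At least half of replicates reach the limit but their mean does not; inactive means Under half of replicates reach the limit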;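 further: 0% = cytokine-treated negative control wells and 100% = positive control rescue; higher means more ATP so stronger rescue from cytokine killing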
# SKKanGAS inh: blocks kanamycin growth of S. pyogenes SKKanGAS strain. BacTiter-Glo, 6 h. inhibition, % at 7.5 µM. 300,000 compounds, 1.3% hits. AID 1662;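 active means mean replicate score, as percent of positive control median, at least 50; inconclusive means mean below 50 but one replicate at or above 50; inactive means mean and every replicate below 50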;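 further: strain carries kanamycin resistance gene driven by streptokinase promoter and grows in 40 µg/ml kanamycin; loss of luminescence reflects streptokinase promoter inhibition or plain growth inhibition; 0% = median of DMSO wells and 100% = positive control at its reference dose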
# T cruzi repl: T. cruzi replication inhibition | inhibition, % (no concentration beside the values) | 300,000 compounds, 1.4% hits | T. cruzi beta-gal in NIH3T3, luminescence, 90 h;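 active means mean inhibition across valid replicates above about 55%, limit read from the data; inconclusive means mean below that limit but half or more replicates reach it; inactive means mean below it, under half of replicates reach it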;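 further: signal also drops with host cell toxicity which is not excluded here; 0% = plate median of DMSO wells and 100% = zero luminescence signal; higher percent means less beta-gal luminescence so fewer parasites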
#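 Material: NIH/3T3 host cells with β-galactosidase reporter T. cruzi; Input: 5,000 host fibroblasts per well; Medium: DMEM, 2% fetal bovine serum; Compound: 50 nL DMSO compound solution per well; Schedule: 3 h host attachment, then at least 90 h co-culture; Detection: luminescent β-galactosidase signal after 60 min lysis.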
# L major viab: Leishmania major promastigote growth inhibition; 200,000 compounds, 9% hits; AID 1063; Leishmania major promastigotes, resazurin fluorescence viability; inhibition, % at 10 µM; in the data active means inhibition above about 50%;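 further: promastigotes grown with compound for 44 hours at 28 °C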
# * marks the source's active call; other numbers are inactive results; ? = inconclusive; / = no result shown. In the library only some 9.4% were active in any assay of this set; here they are far more common.
SMILES,Mdm2-MdmX inh,CSC inhib,Beta apoptosis,SKKanGAS inh,T cruzi repl,L major viab
CN1CCN(S(=O)(=O)c2cccc(C(=O)Nc3cc(C(F)(F)F)ccc3N3CCCCC3)c2)CC1,25,87*,18,-9,45,/
O=C(Nc1cc(C(F)(F)F)ccc1N1CCOCC1)c1ccc(Cl)nc1,15,-3,8,-16,7,100*
Cc1cccc(NC(=O)[C@@H]2CCCN2C(=O)OC(C)(C)C)c1,21,1,-8,-1,4,/
CCC(C)NC(=O)CSc1nnc(-c2ccc(OC)c(OC)c2)c(-c2ccc(OC)c(OC)c2)n1 (stereo unspecified),8,-5,0,-1,15,/
CSCCC(=O)N1CCN(CC(=O)N2CCCC2)CC1,9,-2,2,0,-8,/
Cc1cc(OCC(=O)NCCCN(C)C)cc(C)c1Br,18,10,-10,-4,20,100*
CCOc1ccc(CN2CCN(Cc3cnc(-c4ccccc4)s3)CC2CCO)cc1 (stereo unspecified),-11,15,1,1,56*,86*
C=CC(C)(O)CCCC(C)CCCC(C)CCCC(C)C (stereo unspecified),10,-4,3,/,/,/
C=CCc1cc(Cl)ccc1OCCCn1ccnc1,14,3,3,30,57*,/
COc1cccc(-c2nc(-c3ccccc3)no2)c1,-234,-8,-1,5,4,1
CCOc1ccc(OCCC(=O)N2CCN(S(=O)(=O)c3cccc(F)c3)CC2)cc1,1,19,-2,-10,7,/
OC(COc1ccc(OCc2ccccc2)cc1)CN1CCOCC1 (stereo unspecified),-1,25,2,-7,1,97*
Cc1ccc(SCc2c(-c3ccccc3)nn(C)c2Cl)cc1,14,9,1,31,7,-3
c1ccc(CNc2nc(-c3cccs3)nc3ccccc23)nc1,-2,-8,-4,16,19,78*
Cc1cc(NC(=O)CSc2nc3cc(Cl)ccc3c(=O)n2CC(C)C)no1,1,2,-1,4,0,-11
CC1=NN(Cc2ccccc2)C(=O)/C1=C\c1ccc(N(C)C)cc1,5,-5,2,-3,-6,-1
COc1cccc(NC(=S)NCc2ccncc2)c1,4,-30,1,0,-16,68*
O=C(NC1CCN(C(=O)c2ccccc2Br)CC1)c1ccccc1,-1,-7,1,2,-3,/
CCN(CC)S(=O)(=O)c1ccc2nc(NC(=O)c3ccco3)sc2c1,10,-2,2,-2,3,-1
COCCNC(=O)c1cc(Br)ccc1Cl,21,-7,-2,5,3,-3
Nc1nnc(SCC(=O)c2ccc([N+](=O)[O-])cc2)s1,-5,9,-7,0,8,84*
CCc1sc(N(C(=O)Cc2ccccc2)c2ccccc2)nc1-c1ccccc1,25,3,2,25,14,3
CCCCn1c(N)c(N(CCOC)C(=O)COC(=O)COc2ccccc2C#N)c(=O)[nH]c1=O,-7,-2,-3,2,-2,/
Cc1cc(C(=O)OCC(=O)NCc2ccc(F)cc2)c2ccccc2n1,18,/,-5,/,/,/
O=[N+]([O-])c1ccc(N/N=C\c2ccccc2OCc2ccccc2)cc1,9,/,6,2,17,53*
SMILES,Mdm2-MdmX inh,CSC inhib,Beta apoptosis,SKKanGAS inh,T cruzi repl,L major viab
O=C(Nc1ccc(N2CCCCC2)cc1)c1cc([N+](=O)[O-])cc([N+](=O)[O-])c1,20,6,9,3,60*,66*
COc1ccc(/C(C)=N/N2C(=O)c3ccccc3NC2c2ccc(O)c(OC)c2)cc1 (stereo unspecified),-7,-7,-1,-2,-12,-2
Cc1c(-c2cccc(NC(=O)c3cccs3)c2)nc2ncccn12,-18,27,6,7,11,75*
COC(=O)c1c(NC(=O)CSc2nnc(-c3ccco3)n2Cc2ccccc2)sc(C)c1C,20,16,-13,36,39,65*
CCOC(=O)Cn1c(=O)oc2cc(S(=O)(=O)Nc3cc(Cl)ccc3OC)ccc21,3,-20,-5,-1,-5,-4
CCC(C(=O)NCc1ccco1)n1nc(C)c2c(C)n(-c3ccccc3)nc2c1=O (stereo unspecified),15,-6,0,3,-11,/
CCN(CC)c1ccc(NC(=O)CSc2nc3ccccc3c(=O)n2-c2cc(S(=O)(=O)N(C)C)ccc2C)cc1,10,24,6,-1,34,99*
CC(C)c1ccc(NC(=O)N2CCCC2C(=O)Nc2ccc(-n3cnnn3)cc2)cc1 (stereo unspecified),8,4,-5,1,0,66*
CCC(C)NCCCOc1ccc(Cl)cc1C(C)(C)C (stereo unspecified),7,0,6,4,25,100*
Cc1cc(OCCCCCN2CCCC2)ccc1Cl,-8,55,8,17,67*,99*
Cc1onc(-c2ccccc2Cl)c1C(=O)NCc1nc(-c2ccc(C(F)(F)F)cc2)no1,14,24,5,1,15,/
O=C(c1cc(-c2ccccc2)on1)N1CCN(Cc2ccc3c(c2)OCO3)CC1,-2,/,/,-13,3,90*
COC(=O)C1N2C(=O)[C@@H](NC(=O)COc3ccccc3)[C@H]2SC1(C)C (stereo partly specified),-17,1,-2,96*,-7,/
O=c1c2ccccc2cnn1-c1nc2ccccc2[nH]1,/,/,/,58*,-12,-4
CN1CCN(C(=S)Nc2cccc(C(F)(F)F)c2)CC1,-13,-2,-11,-6,-33,83*
Cc1cccc(NC(=O)CSCC(=O)Nc2cc(Cl)ccc2N2CCOCC2)c1,28,-1,-1,-7,5,/
Cc1ccc(S(=O)(=O)N2CCOCC2)cc1C(=O)NCc1ccccn1,3,/,/,/,/,/
CCN(c1ccccc1)S(=O)(=O)c1cc(C(=O)Nc2ccc(Br)cc2)ccc1F,29,19,-1,26,57*,14
Cc1ccc(NC(=O)CN(C)C(=O)C(C)OC(=O)c2ccccc2NCCO)cc1 (stereo unspecified),10,-3,-3,-7,-6,/
O=C(Nc1ccc2nc(-c3ccc(Br)o3)[nH]c2c1)c1cccs1,16,39,22,12,69*,19
OC(CNCCc1ccc(Cl)cc1)COc1ccc2ccccc2c1 (stereo unspecified),/,/,/,/,/,83*
O=C(CCCN1C(=O)C(c2ccccc2)Oc2cccnc21)Nc1ccccc1Cl (stereo unspecified),-5,0,6,1,2,/
CC1(C)C2CCC1(C)C(OCC[N+](C)(C)CC(=O)OC1CCCCC1)C2 (stereo unspecified),40,25,47,0,63*,100*
Cc1cc[n+](Cc2ccc([N+](=O)[O-])cc2)cc1,8,-15,-2,-1,-9,-8
